Data: ChEMBL document CHEMBL1208778, “Synthesis and anti-cancer activity of chalcone linked imidazolones” (2010)
Active and inactive are the calls of the source. No cut-off for these calls is given here.

Key:
Format in all cases: functional
[1] = test system: OVCAR-5; assay: Growth inhibition of human OVCAR5 cells
Outline: (§1)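 Five-dose testing was run within the NCI (Bethesda) in vitro Anticancer Screen Program on a panel of 53 human tumour cell lines from nine cancer types. Growth inhibition is reported as GI50.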

[2] = test system: MCF7; assay: Cell cycle arrest in human MCF7 cells assessed as accumulation at G2/M phase at 30 uM after 24 hrs by FACS analysis
Outline: (§2)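 MCF-7 cells were treated at 30 µM for 24 h alongside a DMSO control. Fractions in G0, G1, S and G2/M phases were measured by FACS, and values are means of three experiments.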

[3] = test system: MDA-MB-231; assay: Growth inhibition of human MDA-MB-231 cells; outline: as §1
[4] = test system: UACC-62; assay: Growth inhibition of human UACC62 cells
Outline: (§3)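 Compounds that passed a preliminary screen were tested at five doses in the NCI (Bethesda) in vitro Anticancer Screen Program against a 53-line human tumour panel spanning leukemia, lung, colon, CNS, melanoma, ovarian, renal, prostate and breast. Growth inhibition is reported as GI50.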

[5] = test system: EKVX; assay: Growth inhibition of human EKVX cells; outline: as §1
[6] = test system: NCI-H522; assay: Growth inhibition of human NCI-H522 cells; outline: as §1
[7] = test system: NCI-H226; assay: Growth inhibition of human NCI-H226 cells; outline: as §1
[8] = test system: MCF7; assay: Growth inhibition of human MCF7 cells; outline: as §1
[9] = test system: UO-31; assay: Growth inhibition of human UO31 cells; outline: as §3
[10] = test system: BT-549; assay: Growth inhibition of human BT549 cells; outline: as §1
[11] = test system: U-251; assay: Growth inhibition of human U251 cells; outline: as §3
[12] = test system: SK-OV-3; assay: Growth inhibition of human SKOV3 cells; outline: as §3
[13] = test system: SF-539; assay: Growth inhibition of human SF539 cells; outline: as §1
[14] = test system: MCF7; assay: Cell cycle arrest in human MCF7 cells assessed as accumulation at G1 phase at 10 uM after 24 hrs by FACS analysis
Outline: (§4)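 MCF-7 breast carcinoma cells were exposed to 10 µM test compound for 24 h, with DMSO as the vehicle control. Cell-cycle distribution was read by FACS as the percentage of cells in G0, G1, S and G2/M.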

[15] = test system: MDA-MB-435; assay: Growth inhibition of human MDA-MB-435 cells; outline: as §1
[16] = test system: NCI-H460; assay: Growth inhibition of human NCI-H460 cells; outline: as §1
[17] = test system: SNB-19; assay: Growth inhibition of human SNB19 cells; outline: as §3
[18] = test system: KM12; assay: Growth inhibition of human KM12 cells; outline: as §1
[19] = test system: MCF7; assay: Cell cycle arrest in human MCF7 cells assessed as accumulation at G0 phase at 30 uM after 24 hrs by FACS analysis; outline: as §2
[20] = test system: RXF 393; assay: Growth inhibition of human RXF393 cells; outline: as §1
[21] = test system: SF-295; assay: Growth inhibition of human SF295 cells; outline: as §1
[22] = test system: OVCAR-3; assay: Growth inhibition of human OVCAR-3 cells; outline: as §1
[23] = test system: LOX IMVI; assay: Growth inhibition of human LOXIMVI cells; outline: as §1
[24] = test system: 786-0; assay: Growth inhibition of human 786-0 cells; outline: as §1
[25] = test system: K562; assay: Growth inhibition of human K562 cells; outline: as §1
[26] = test system: NCI/ADR-RES; assay: Growth inhibition of human NCI/ADR-RES cells; outline: as §1
[27] = test system: HCC 2998; assay: Growth inhibition of human HCC2998 cells; outline: as §1
[28] = test system: SNB-75; assay: Growth inhibition of human SNB75 cells; outline: as §3
[29] = test system: MCF7; assay: Cell cycle arrest in human MCF7 cells assessed as accumulation at G2/M phase at 10 uM after 24 hrs by FACS analysis; outline: as §4
[30] = test system: COLO 205; assay: Growth inhibition of human COLO205 cells; outline: as §1
[31] = test system: HOP-62; assay: Growth inhibition of human HOP62 cells; outline: as §1
[32] = test system: OVCAR-8; assay: Growth inhibition of human OVCAR8 cells; outline: as §1
[33] = test system: NCI-H23; assay: Growth inhibition of human NCI-H23 cells; outline: as §1
[34] = test system: MCF7; assay: Cell cycle arrest in human MCF7 cells assessed as accumulation at G1 phase at 30 uM after 24 hrs by FACS analysis; outline: as §2
[35] = test system: Malme-3M; assay: Growth inhibition of human MALME-3M cells; outline: as §1
[36] = test system: M14; assay: Growth inhibition of human M14 cells; outline: as §1
[37] = test system: SN12C; assay: Growth inhibition of human SN12C cells; outline: as §3
[38] = test system: SK-MEL-2; assay: Growth inhibition of human SK-MEL-2 cells; outline: as §1
[39] = Growth inhibition of human RPMI8266 cells; outline: as §1
[40] = test system: MCF7; assay: Cell cycle arrest in human MCF7 cells assessed as accumulation at S phase at 10 uM after 24 hrs by FACS analysis; outline: as §4
[41] = test system: PC-3; assay: Growth inhibition of human PC3 cells; outline: as §1
[42] = test system: TK-10; assay: Growth inhibition of human TK10 cells; outline: as §3
[43] = test system: SK-MEL-28; assay: Growth inhibition of human SK-MEL-28 cells; outline: as §1
[44] = test system: OVCAR-4; assay: Growth inhibition of human OVCAR4 cells; outline: as §1
[45] = test system: A498; assay: Growth inhibition of human A498 cells; outline: as §1
[46] = test system: CAKI-1; assay: Growth inhibition of human Caki1 cells; outline: as §1
[47] = test system: Hs-578T; assay: Growth inhibition of human Hs 578T cells; outline: as §1
[48] = test system: T47D; assay: Growth inhibition of human T47D cells; outline: as §3
[49] = test system: HCT-15; assay: Growth inhibition of human HCT15 cells; outline: as §1
[50] = test system: A549; assay: Growth inhibition of human A549 cells; outline: as §1
[51] = test system: SF-268; assay: Growth inhibition of human SF268 cells; outline: as §1
[52] = test system: HT-29; assay: Growth inhibition of human HT-29 cells; outline: as §1
[53] = test system: SW-620; assay: Growth inhibition of human SW620 cells; outline: as §3
[54] = test system: HCT-116; assay: Growth inhibition of human HCT116 cells; outline: as §1
[55] = test system: ACHN; assay: Growth inhibition of human ACHN cells; outline: as §1
[56] = test system: MCF7; assay: Cell cycle arrest in human MCF7 cells assessed as accumulation at S phase at 30 uM after 24 hrs by FACS analysis; outline: as §2
[57] = test system: SK-MEL-5; assay: Growth inhibition of human SK-MEL-5 cells; outline: as §1
[58] = test system: NCI-H322M; assay: Growth inhibition of human NCI-H322M cells; outline: as §1
[59] = test system: MCF7; assay: Cell cycle arrest in human MCF7 cells assessed as accumulation at G0 phase at 10 uM after 24 hrs by FACS analysis; outline: as §4
[60] = test system: UACC-257; assay: Growth inhibition of human UACC257 cells; outline: as §3

COc1cc(/C=C/C(=O)c2cccc(-n3cc(-c4cc(OC)c(OC)c(OC)c4)[nH]c3=O)c2)cc(OC)c1OC
GI50 [1]: 4380 nM | Activity [2]: 9.75% | GI50 [3]: 4190 nM | GI50 [4]: 1870 nM | GI50 [5]: 9470 nM | GI50 [6]: 1050 nM | GI50 [7]: 14400 nM | GI50 [8]: 470 nM | GI50 [9]: 960 nM | GI50 [10]: 1520 nM | GI50 [11]: 1230 nM | GI50 [12]: 5120 nM | GI50 [13]: 3120 nM | Activity [14]: 47.6% | GI50 [15]: 2110 nM | GI50 [16]: 1730 nM | GI50 [17]: 4070 nM | GI50 [18]: 1120 nM | Activity [19]: 39.7% | GI50 [20]: 1620 nM | GI50 [21]: 4960 nM | GI50 [22]: 1480 nM | GI50 [23]: 1230 nM | GI50 [24]: 1590 nM | GI50 [25]: 590 nM | GI50 [26]: 2100 nM | GI50 [27]: 1920 nM | GI50 [28]: 5130 nM | Activity [29]: 23.12% | GI50 [30]: 1520 nM | GI50 [31]: 3080 nM | GI50 [32]: 2320 nM | GI50 [33]: 2000 nM | Activity [34]: 42.7% | GI50 [35]: 1800 nM | GI50 [36]: 2120 nM | GI50 [37]: 2750 nM | GI50 [38]: 3020 nM | GI50 [39]: 230 nM | Activity [40]: 25.65% | GI50 [41]: 2630 nM | GI50 [42]: 3000 nM | GI50 [43]: 1610 nM | GI50 [44]: 3770 nM | GI50 [45]: 20300 nM | GI50 [46]: 2890 nM | GI50 [47]: inactive | GI50 [48]: 3080 nM | GI50 [49]: 1890 nM | GI50 [50]: 3030 nM | GI50 [51]: 2200 nM | GI50 [52]: 1700 nM | GI50 [53]: 1030 nM | GI50 [54]: 740 nM | GI50 [55]: 1740 nM | Activity [56]: 7.85% | GI50 [57]: 2760 nM | GI50 [58]: 3610 nM | Activity [59]: 3.63% | GI50 [60]: 2220 nM
